Reference: ChEMBL document CHEMBL1136954, “Toward the back-up of boceprevir (SCH 503034): discovery of new extended P4-capped ketoamide inhibitors of hepatitis C virus NS3 serine protease with improved potency and pharmacokinetic profiles” (J Med Chem, 2009)

Assays:
[1] = Inhibition of HCV NS4A-tethered single chain NS3 serine protease by spectrophotometric assay; design: species or system Hepacivirus hominis
In short: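 Continuous assay with NS4A-tethered single-chain NS3 serine protease; potency given as Ki*.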

[2] = tested on: Hepatitis C virus; experiment: Antiviral activity against Hepatitis C virus genotype 1 infected in human hepatocytes by replicon assay; assay type: functional, Hepacivirus hominis; details: genotype 1, Hepatocyte
In short: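 HCV genotype 1 replicon cell assay; EC90 reported, within 3-fold at 95% confidence for a single assay and within 2-fold for multiple assays.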

[3] = Cytotoxicity against human hepatocytes assessed as effect on GAPDH RNA level […]; assay type: cell-based, Hepatocyte
In short: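 Counter-screen for cellular toxicity measuring GAPDH; CC50 reported.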

[4] = AUC (0 to 6 hrs) in rat at 10 mg/kg, po; assay type: ADME, organism-based; design: time < 6 hr, dose 10 mg/kg, route oral; details: plasma
[5] = Drug level in rat liver at 10 mg/kg, po after 6 hrs; assay type: ADME, organism-based; design: dose 10 mg/kg, route oral; details: read-out: Drug uptake
In short: (§1)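 Rapid rat oral screen, 2 animals, PO vehicle 40% HPBCD; compound concentration measured in liver at 6 h, or at 8 h where footnoted; plasma AUC taken over 0-6 h.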

[6] = AUC in rat at 10 mg/kg, po; assay type: ADME, organism-based; design: dose 10 mg/kg, route oral; details: plasma
In short: (§2)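 Rats dosed PO and IV at 10 mpk, 3 animals per route; IV given in 40% HPBCD, PO in 0.4% MC.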

[7] = AUC in rat at 10 mg/kg, iv; assay type: ADME, organism-based; design: dose 10 mg/kg, route intravenous; details: plasma
[8] = Half life in rat at 10 mg/kg, iv; assay type: ADME, organism-based; design: dose 10 mg/kg, route intravenous; details: in vivo; in short: as §2
[9] = Clearance in rat at 10 mg/kg, po and at 10 mg/kg, iv; assay type: ADME, organism-based; details: in vivo; in short: as §2
[10] = Volume of distribution at steady state in rat at 10 mg/kg, po and at 10 mg/kg, iv; assay type: ADME, organism-based; details: in vivo, read-out: Vdss; in short: as §2
[11] = Oral bioavailability in rat at 10 mg/kg; assay type: ADME, organism-based; details: in vivo; in short: as §2
[12] = AUC in cynomolgus monkey at 3 mg/kg, po; assay type: ADME, organism-based, Macaca fascicularis; design: dose 3 mg/kg, route oral; details: plasma
In short: (§3)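 Cynomolgus monkey dosed PO and IV at 3 mpk, 3 animals per route; IV vehicle 20% HPBCD, PO vehicle 0.4% MC. AUC in µM·h, t1/2 in h, clearance mL/min/kg, Vd(ss) L/kg, F in %.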

[13] = AUC in cynomolgus monkey at 3 mg/kg, iv; assay type: ADME, organism-based, Macaca fascicularis; design: dose 3 mg/kg, route intravenous; details: plasma; in short: as §3
[14] = Half life in cynomolgus monkey at 3 mg/kg, iv; assay type: ADME, organism-based, Macaca fascicularis; design: dose 3 mg/kg, route intravenous; details: in vivo; in short: as §3
[15] = Clearance in cynomolgus monkey at 3 mg/kg, po and at 3 mg/kg, iv; assay type: ADME, organism-based, Macaca fascicularis; details: in vivo; in short: as §3
[16] = Volume of distribution at steady state in cynomolgus monkey at 3 mg/kg, po and at 3 mg/kg, iv; assay type: ADME, organism-based, Macaca fascicularis; details: in vivo, read-out: Vdss; in short: as §3
[17] = Oral bioavailability in cynomolgus monkey at 3 mg/kg; assay type: ADME, organism-based, Macaca fascicularis; details: in vivo; in short: as §3
[18] = Metabolic stability in cynomolgus monkey urine assessed as recovery of radioactivity at 2 mg/kg, po after 24 hrs; assay type: ADME, organism-based, Macaca fascicularis; design: dose 2 mg/kg, route oral; details: in vivo
In short: (§4)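 Two cynomolgus monkeys given the 14C-labelled ketoamide orally at 2 mg/kg; radioactivity collected in bile and urine over 0-24 h and expressed as % of oral dose; plasma also sampled.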

[19] = Metabolic stability in cynomolgus monkey bile assessed as recovery of radioactivity at 2 mg/kg, po after 24 hrs; assay type: ADME, organism-based, Macaca fascicularis; design: dose 2 mg/kg, route oral; details: in vivo; in short: as §4
[20] = Drug level in rat liver at 10 mg/kg, po after 8 hrs; assay type: ADME, organism-based; design: dose 10 mg/kg, route oral; details: read-out: Drug uptake; in short: as §1

| SMILES | Ki [1] | EC90 [2] | CC50 [3] | AUC(0-t) at 6 h [4] | further results |
| --- | --- | --- | --- | --- | --- |
| CC(C)[C@H](NC(=O)N[C@H](C(=O)N1C[C@H]2[C@@H]([C@H]1C(=O)NC(CC1CC1)C(=O)C(N)=O)C2(C)C)C(C)(C)C)C(=O)C1CC1 (mixture of isomers) | 7 nM | 100 nM | > 5 µM | 0.12 µM·h |  |
| C#CCCC(NC(=O)[C@@H]1[C@@H]2[C@H](CN1C(=O)[C@@H](NC(=O)N[C@H](C(=O)C1CC1)C1CCCCC1)C(C)(C)C)C2(C)C)C(=O)C(=O)NC1CC1 (mixture of isomers) | 4 nM | 55 nM | > 5 µM | 11 µM·h | concentration at 6 h [5]: 2900 nM |
| CC(C)[C@H](NC(=O)N[C@H](C(=O)N1C[C@H]2[C@@H]([C@H]1C(=O)NC(CC1CC1)C(=O)C(N)=O)C2(C)C)C(C)(C)C)C(=O)c1nccs1 (mixture of isomers) | 9 nM | 90 nM | > 5 µM | 0.15 µM·h |  |
| CC(C)[C@H](NC(=O)N[C@H](C(=O)N1C[C@H]2[C@@H]([C@H]1C(=O)NC(CC1CC1)C(=O)C(N)=O)C2(C)C)C(C)(C)C)C(=O)c1ccccn1 (mixture of isomers) | 8 nM | 200 nM | > 5 µM | 0.42 µM·h |  |
| C#CCCC(NC(=O)[C@@H]1[C@@H]2[C@H](CN1C(=O)[C@@H](NC(=O)N[C@H](C(=O)C1CC1)C1CCCCC1)C(C)(C)C)C2(C)C)C(=O)C(=O)NCC=C (mixture of isomers) | 9 nM | 250 nM | > 5 µM | 24 µM·h | concentration at 6 h [5]: 8500 nM |
| COC(=O)C1(NC(=O)N[C@H](C(=O)N2C[C@H]3[C@@H]([C@H]2C(=O)NC(CC2CC2)C(=O)C(N)=O)C3(C)C)C(C)(C)C)CCCCC1 (mixture of isomers) | 30 nM | 200 nM | > 5 µM |  |  |
| C=CCNC(=O)C(=O)C(CCC)NC(=O)[C@@H]1[C@@H]2[C@H](CN1C(=O)[C@@H](NC(=O)N[C@H](C(=O)C1CC1)C1CCCCC1)C(C)(C)C)C2(C)C (mixture of isomers) | 10 nM | 500 nM | > 5 µM | 55 µM·h |  |
| CC(C)(C)[C@H](NC(=O)N[C@H](C(=O)c1ccccn1)C1CCCCC1)C(=O)N1C[C@H]2[C@@H]([C@H]1C(=O)NC(CC1CC1)C(=O)C(N)=O)C2(C)C (mixture of isomers) | 7 nM | 90 nM | > 5 µM | 1.4 µM·h | concentration at 6 h [5]: 800 nM |
| CC(C)(C)[C@H](NC(=O)NC1(C(=O)OCC2CC2)CCCCC1)C(=O)N1C[C@H]2[C@@H]([C@H]1C(=O)NC(CC1CC1)C(=O)C(N)=O)C2(C)C (mixture of isomers) | 39 nM | 60 nM | > 5 µM |  |  |
| CC(C)(C)[C@H](NC(=O)NC1(C(=O)OCc2ccco2)CCCCC1)C(=O)N1C[C@H]2[C@@H]([C@H]1C(=O)NC(CC1CC1)C(=O)C(N)=O)C2(C)C (mixture of isomers) | 28 nM | 30 nM | > 5 µM |  |  |
| CC(C)(C)[C@H](NC(=O)NC1(C(=O)OCc2ccsc2)CCCCC1)C(=O)N1C[C@H]2[C@@H]([C@H]1C(=O)NC(CC1CC1)C(=O)C(N)=O)C2(C)C (mixture of isomers) | 31 nM | 20 nM | > 5 µM |  |  |
| CC(C)[C@H](NC(=O)N[C@H](C(=O)N1C[C@H]2[C@@H]([C@H]1C(=O)NC(CC1CC1)C(=O)C(N)=O)C2(C)C)C(C)(C)C)C(=O)c1ccccc1 (mixture of isomers) | 5 nM | 80 nM | > 5 µM |  | AUC [6]: 0.26 µM·h |
| CC(C)(C)[C@H](NC(=O)NC1(C(=O)OCc2ccoc2)CCCCC1)C(=O)N1C[C@H]2[C@@H]([C@H]1C(=O)NC(CC1CC1)C(=O)C(N)=O)C2(C)C (mixture of isomers) | 39 nM | 20 nM | > 5 µM |  |  |
| C=CCNC(=O)C(=O)C(CCC)NC(=O)[C@@H]1[C@@H]2[C@H](CN1C(=O)[C@@H](NC(=O)N[C@H](C(=O)C1CC1)C(C)C)C(C)(C)C)C2(C)C (mixture of isomers) | 25 nM | 600 nM | > 5 µM | 26 µM·h |  |
| CC(C)(C)[C@H](NC(=O)NC1(C(=O)OCc2ccccc2)CCCCC1)C(=O)N1C[C@H]2[C@@H]([C@H]1C(=O)NC(CC1CC1)C(=O)C(N)=O)C2(C)C (mixture of isomers) | 49 nM | 20 nM | > 5 µM |  | AUC [7]: 9.3 µM·h; half-life [8]: 174 min; clearance [9]: 28 mL/min/kg; Vd [10]: 3.5 L/kg; bioavailability [11]: 0%; AUC [12]: 0.05 µM·h; AUC [13]: 3.4 µM·h; half-life [14]: 186 min; clearance [15]: 43 mL/min/kg; Vd [16]: 1.7 L/kg; bioavailability [17]: 3%; Stability [18]: 0.8%; Stability [19]: 4.3% |
| C#CCCC(NC(=O)[C@@H]1[C@@H]2[C@H](CN1C(=O)[C@@H](NC(=O)N[C@H](C(=O)C1CC1)C(C)C)C(C)(C)C)C2(C)C)C(=O)C(=O)NC1CC1 (mixture of isomers) | 8 nM | 70 nM | > 5 µM | 4.8 µM·h | concentration at 6 h [5]: 900 nM |
| CC(C)(C)[C@H](NC(=O)N[C@H](C(=O)C1CC1)C1CCCCC1)C(=O)N1C[C@H]2[C@@H]([C@H]1C(=O)NC(CC1CC1)C(=O)C(N)=O)C2(C)C (mixture of isomers) | 8 nM | 100 nM | > 5 µM | 1.4 µM·h | concentration at 6 h [5]: 2700 nM |
| CC1(NC(=O)N[C@H](C(=O)N2C[C@H]3[C@@H]([C@H]2C(=O)NC(CC2CC2)C(=O)C(N)=O)C3(C)C)C(C)(C)C)CCCCC1 (mixture of isomers) | 9 nM | 200 nM | > 5 µM |  |  |
| CC(C)(C)NC(=O)N[C@H](C(=O)N1C[C@H]2[C@@H]([C@H]1C(=O)NC(CC1CCC1)C(=O)C(N)=O)C2(C)C)C(C)(C)C (stereo partly drawn) [BOCEPREVIR] | 14 nM | 350 nM | > 5 µM | 0.14 µM·h | concentration at 8 h [20]: 300 nM |
